Data set [1] is described as follows: Total blood clearance in monkey blood at 0.5 mg/kg, iv. The format is ADME, organism-based, Macaca mulatta. As to conditions: rhesus monkey; call rule not given here.
Data set [2] can be described thus: Half life in monkey at 0.5 mg/kg, iv. The format is ADME, organism-based, Macaca mulatta. The following applies: rhesus monkey, in vivo.
Data set [3] in a line: Toxicity in rat assessed as sedation by measuring spontaneous locomotor activity at 100 to 300 mg/kg, po. It counts as organism-based. The following applies: in vivo. In a few lines: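 Male rats, spontaneous locomotor activity test; oral doses 60, 100 or 300 mg/kg given 30 min before the session; plasma sampled 60 min postdose at 60 mg/kg.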
For data set [4], the target named is T1, Cytochrome P450 1A2 (Homo sapiens, UniProt P05177).
T1 sequence (P05177 whole entry): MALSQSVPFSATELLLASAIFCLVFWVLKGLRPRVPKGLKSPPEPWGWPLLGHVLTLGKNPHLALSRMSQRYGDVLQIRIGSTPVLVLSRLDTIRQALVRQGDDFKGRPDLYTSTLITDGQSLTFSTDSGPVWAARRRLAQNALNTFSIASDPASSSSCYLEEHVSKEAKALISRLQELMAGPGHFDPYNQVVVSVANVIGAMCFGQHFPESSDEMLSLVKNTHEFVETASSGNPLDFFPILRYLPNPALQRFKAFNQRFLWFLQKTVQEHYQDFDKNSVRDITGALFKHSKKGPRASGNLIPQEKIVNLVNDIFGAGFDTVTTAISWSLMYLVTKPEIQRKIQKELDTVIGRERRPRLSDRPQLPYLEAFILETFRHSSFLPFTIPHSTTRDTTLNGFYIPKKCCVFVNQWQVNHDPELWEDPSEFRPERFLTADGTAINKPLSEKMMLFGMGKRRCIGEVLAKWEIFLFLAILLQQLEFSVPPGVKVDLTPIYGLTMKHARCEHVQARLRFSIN
The data set can be described thus: Inhibition of CYP1A2 (unknown origin). The format is ADME.

For data set [5], the target named is Voltage-gated inwardly rectifying potassium channel KCNH2 (Homo sapiens, UniProt Q12809). The data set can be described thus: Inhibition of human ERG.
Voltage-gated inwardly rectifying potassium channel KCNH2, sequence (Q12809 whole entry): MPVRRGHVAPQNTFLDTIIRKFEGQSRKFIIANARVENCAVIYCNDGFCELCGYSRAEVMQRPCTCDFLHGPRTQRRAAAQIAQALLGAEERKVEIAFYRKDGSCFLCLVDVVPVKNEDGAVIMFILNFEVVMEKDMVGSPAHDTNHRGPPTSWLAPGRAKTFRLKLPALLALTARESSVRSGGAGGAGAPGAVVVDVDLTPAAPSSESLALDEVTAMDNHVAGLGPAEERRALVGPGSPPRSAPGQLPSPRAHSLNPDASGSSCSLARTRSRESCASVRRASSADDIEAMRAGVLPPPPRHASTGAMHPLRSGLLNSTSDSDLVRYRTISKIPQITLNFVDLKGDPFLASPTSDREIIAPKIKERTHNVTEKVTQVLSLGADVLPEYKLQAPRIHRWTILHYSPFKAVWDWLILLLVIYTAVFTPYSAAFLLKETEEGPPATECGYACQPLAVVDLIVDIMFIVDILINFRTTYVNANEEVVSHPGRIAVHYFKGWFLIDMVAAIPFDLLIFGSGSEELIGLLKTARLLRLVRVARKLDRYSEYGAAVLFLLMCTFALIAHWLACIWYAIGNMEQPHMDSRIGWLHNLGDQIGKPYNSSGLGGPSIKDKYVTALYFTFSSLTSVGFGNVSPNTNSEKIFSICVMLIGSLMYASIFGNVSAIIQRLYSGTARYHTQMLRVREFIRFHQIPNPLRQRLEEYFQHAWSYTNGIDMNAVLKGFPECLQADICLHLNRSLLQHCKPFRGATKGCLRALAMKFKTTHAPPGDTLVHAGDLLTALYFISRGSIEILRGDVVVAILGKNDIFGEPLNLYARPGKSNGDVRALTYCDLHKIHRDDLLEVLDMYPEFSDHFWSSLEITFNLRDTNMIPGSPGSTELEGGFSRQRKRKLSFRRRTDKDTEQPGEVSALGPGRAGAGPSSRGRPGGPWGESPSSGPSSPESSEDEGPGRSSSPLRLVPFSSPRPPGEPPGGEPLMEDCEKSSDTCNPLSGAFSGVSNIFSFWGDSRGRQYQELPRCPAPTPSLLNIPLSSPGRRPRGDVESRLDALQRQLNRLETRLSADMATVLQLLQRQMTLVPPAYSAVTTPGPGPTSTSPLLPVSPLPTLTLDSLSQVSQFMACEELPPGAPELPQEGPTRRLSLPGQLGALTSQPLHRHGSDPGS
The target of data set [6] is Cytochrome P450 2C19 (Homo sapiens, UniProt P33261). Description: Inhibition of CYP2C19 (unknown origin). It counts as ADME.
Cytochrome P450 2C19, sequence (P33261 whole entry): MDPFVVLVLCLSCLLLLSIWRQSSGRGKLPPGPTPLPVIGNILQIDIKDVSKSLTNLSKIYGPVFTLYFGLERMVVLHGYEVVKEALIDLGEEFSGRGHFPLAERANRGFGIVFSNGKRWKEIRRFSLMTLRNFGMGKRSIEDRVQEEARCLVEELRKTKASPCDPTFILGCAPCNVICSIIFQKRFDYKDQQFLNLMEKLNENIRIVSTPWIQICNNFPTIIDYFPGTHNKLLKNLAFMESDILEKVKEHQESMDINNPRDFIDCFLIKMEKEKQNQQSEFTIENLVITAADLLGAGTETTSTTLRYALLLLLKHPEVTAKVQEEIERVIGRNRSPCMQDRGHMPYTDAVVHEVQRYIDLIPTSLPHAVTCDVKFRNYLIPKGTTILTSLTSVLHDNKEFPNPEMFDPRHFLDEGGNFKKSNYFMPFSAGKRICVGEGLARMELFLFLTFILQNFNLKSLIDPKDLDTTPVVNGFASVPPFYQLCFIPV
Data set [7] is described as follows: Aqueous solubility of the compound in FeSSIF. The format is physicochemical.
Data set [8] has as its target ATP-dependent translocase ABCB1 (Homo sapiens, UniProt P08183). The data set can be described thus: Inhibition of P-glycoprotein (unknown origin) upto 100 uM.
Data set [9] deals with T2, Solute carrier organic anion transporter family member 1B3 (Homo sapiens, UniProt Q9NPD5).
T2 sequence (Q9NPD5 whole entry): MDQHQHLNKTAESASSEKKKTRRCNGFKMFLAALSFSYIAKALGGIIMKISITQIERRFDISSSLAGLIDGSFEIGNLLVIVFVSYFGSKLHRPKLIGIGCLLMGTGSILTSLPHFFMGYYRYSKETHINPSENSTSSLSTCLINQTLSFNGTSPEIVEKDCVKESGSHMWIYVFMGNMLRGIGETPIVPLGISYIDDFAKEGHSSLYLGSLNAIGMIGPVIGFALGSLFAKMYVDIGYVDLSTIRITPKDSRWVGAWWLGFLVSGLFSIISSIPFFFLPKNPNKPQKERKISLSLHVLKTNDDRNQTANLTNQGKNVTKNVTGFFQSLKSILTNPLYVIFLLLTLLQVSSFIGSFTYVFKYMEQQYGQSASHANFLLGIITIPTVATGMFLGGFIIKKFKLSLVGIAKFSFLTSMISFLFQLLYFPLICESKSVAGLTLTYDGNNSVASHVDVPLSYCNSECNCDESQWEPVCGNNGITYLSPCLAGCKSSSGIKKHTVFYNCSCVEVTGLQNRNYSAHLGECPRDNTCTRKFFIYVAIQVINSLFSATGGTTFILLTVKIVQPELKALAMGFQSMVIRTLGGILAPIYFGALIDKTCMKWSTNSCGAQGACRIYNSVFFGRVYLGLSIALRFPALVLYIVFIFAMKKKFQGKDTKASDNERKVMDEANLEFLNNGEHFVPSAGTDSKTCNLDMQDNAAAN
The data set can be described thus: Inhibition of OATP1B3 (unknown origin).

For data set [10], the target named is T3, Amine oxidase [flavin-containing] A (Homo sapiens, UniProt P21397).
T3 sequence (P21397 whole entry): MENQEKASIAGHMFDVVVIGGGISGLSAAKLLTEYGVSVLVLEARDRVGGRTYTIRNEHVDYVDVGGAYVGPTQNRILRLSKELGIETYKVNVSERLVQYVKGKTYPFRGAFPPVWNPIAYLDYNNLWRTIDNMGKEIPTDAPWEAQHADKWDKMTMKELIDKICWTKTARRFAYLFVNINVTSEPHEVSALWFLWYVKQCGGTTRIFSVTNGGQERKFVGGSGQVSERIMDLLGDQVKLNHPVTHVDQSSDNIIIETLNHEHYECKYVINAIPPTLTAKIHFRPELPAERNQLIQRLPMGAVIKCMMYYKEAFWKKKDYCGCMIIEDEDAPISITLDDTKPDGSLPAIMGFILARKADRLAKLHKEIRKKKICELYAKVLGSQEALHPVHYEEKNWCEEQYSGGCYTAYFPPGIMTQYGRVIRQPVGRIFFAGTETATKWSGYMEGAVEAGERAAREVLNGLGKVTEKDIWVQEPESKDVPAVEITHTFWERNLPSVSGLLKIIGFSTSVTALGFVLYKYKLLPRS
Description: Inhibition of MAO-A (unknown origin).

For data set [11], the target named is T4, Amine oxidase [flavin-containing] B (Homo sapiens, UniProt P27338).
T4 sequence (P27338 whole entry): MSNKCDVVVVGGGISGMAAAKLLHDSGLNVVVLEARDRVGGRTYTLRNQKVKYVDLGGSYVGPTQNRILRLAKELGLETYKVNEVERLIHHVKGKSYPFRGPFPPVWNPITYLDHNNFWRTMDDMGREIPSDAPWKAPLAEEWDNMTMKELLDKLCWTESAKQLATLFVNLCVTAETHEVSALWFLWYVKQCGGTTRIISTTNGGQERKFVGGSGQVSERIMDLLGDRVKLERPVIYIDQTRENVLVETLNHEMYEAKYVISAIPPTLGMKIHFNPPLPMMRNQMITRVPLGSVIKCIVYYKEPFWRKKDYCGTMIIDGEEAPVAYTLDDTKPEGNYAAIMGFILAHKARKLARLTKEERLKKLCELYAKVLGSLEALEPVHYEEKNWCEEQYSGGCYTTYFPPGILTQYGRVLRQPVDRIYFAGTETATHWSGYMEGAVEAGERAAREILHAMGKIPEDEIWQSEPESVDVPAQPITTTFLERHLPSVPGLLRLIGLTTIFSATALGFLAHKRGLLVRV
The data set can be described thus: Inhibition of MAO-B (unknown origin). In a few lines:
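MAO-B inhibition measured in human liver microsomes, reported as pIC50.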

Molecules are shown by their SMILES.

ATP-dependent translocase ABCB1, sequence (P08183 whole entry): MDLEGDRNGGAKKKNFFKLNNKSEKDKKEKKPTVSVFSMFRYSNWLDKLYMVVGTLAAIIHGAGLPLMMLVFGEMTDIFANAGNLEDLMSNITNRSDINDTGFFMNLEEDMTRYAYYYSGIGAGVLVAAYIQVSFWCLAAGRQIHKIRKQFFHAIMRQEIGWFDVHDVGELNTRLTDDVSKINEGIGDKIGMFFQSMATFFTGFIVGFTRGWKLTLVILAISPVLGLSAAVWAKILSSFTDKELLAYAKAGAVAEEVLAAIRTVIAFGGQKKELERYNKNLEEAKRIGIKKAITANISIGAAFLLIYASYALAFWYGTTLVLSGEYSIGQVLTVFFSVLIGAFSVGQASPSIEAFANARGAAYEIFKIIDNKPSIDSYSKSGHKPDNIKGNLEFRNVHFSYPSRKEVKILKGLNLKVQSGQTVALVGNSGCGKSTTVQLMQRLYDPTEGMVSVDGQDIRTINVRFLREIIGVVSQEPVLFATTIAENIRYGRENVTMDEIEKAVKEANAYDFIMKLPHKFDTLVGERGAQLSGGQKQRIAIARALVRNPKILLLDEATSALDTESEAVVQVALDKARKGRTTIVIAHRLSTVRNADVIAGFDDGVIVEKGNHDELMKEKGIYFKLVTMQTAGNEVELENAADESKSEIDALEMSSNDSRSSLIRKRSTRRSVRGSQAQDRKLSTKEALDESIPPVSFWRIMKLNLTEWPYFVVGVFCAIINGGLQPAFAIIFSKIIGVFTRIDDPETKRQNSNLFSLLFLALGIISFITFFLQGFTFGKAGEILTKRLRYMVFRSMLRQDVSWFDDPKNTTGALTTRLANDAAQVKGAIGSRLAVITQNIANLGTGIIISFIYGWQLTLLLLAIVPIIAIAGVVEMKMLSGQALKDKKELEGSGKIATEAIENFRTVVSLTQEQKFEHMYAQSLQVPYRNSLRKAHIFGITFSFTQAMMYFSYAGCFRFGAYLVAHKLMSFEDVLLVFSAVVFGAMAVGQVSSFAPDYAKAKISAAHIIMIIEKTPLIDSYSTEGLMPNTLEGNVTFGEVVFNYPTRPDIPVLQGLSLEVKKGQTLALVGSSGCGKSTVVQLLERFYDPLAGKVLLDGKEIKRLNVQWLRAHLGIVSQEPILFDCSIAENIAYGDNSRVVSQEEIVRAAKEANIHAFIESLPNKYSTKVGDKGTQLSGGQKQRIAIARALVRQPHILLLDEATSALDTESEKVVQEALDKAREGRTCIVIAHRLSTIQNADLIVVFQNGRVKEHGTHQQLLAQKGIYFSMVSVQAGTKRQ

In data set [1], `Cl.NC(=O)[C@@H]1CC[C@H](c2ccc(OCc3ccccc3F)cc2)N1` [RAXATRIGINE HYDROCHLORIDE] showed a clearance of 5 mL/min/kg. This molecule gave a half-life in data set [2] of 5 h. Further, the Activity entry in data set [3] is “Toxic”. Moreover, the IC50 in data set [4] is 13 µM; in [5], 12.6 µM; in [6] it was 79 µM; in data set [11], 0.00398 µM. In addition, in data set [7], the solubility is 6900 µg/mL. Besides, the “inhibition (INH)” value in [8] and in data set [9] was “Not Active” each time. In addition, the Ki in data set [10] is greater than 10 µM.

Broadly, the clearance is the volume of plasma or blood freed of the substance per unit of time. Broadly, the half-life is the time in which the quantity being followed falls by half. Broadly, the IC50 is the concentration needed to halve the response being measured. For orientation: solubility means the dissolved amount per volume that the medium holds. Usually Ki stands for the equilibrium dissociation constant of an inhibitor or competing ligand from its target.

For the origin of these results see ChEMBL document CHEMBL4622996, “Discovery of Vixotrigine: A Novel Use-Dependent Sodium Channel Blocker for the Treatment of Trigeminal Neuralgia” (ACS Med Chem Lett, 2020).
